Compound activity as filed in PubChem.
Hits are enriched below; roughly 2.5% of the tested compounds scored in any of these assays.
NadD inh: inhibitors of S. aureus NadD, primary screen, biochemical, colorimetric, uHTS; hit rate 0.78% among 360,000; inhibition, % at 20 µM; purified NadD enzyme, colorimetric absorbance read-out; Nicotinate-nucleotide adenylyltransferase NadD (Staphylococcus aureus N315); in the data active = inhibition above about 26%
GRK2 inh: compounds blocking aptamer binding on GRK2 – biochemical, human GRK2, bead flow cytometry, HTS, primary screen; Beta-adrenergic receptor kinase 1 (Homo sapiens), P25098; FAM-aptamer displacement from GRK2; inhibition of aptamer binding, % at 10 µM; hit rate 0.59% among 330,000;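 active = inhibition of aptamer binding above 40%, roughly 3 SD of noise, on plates passing a quality check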;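 also: median bead fluorescence of bound FAM aptamer so fluorescent compounds give negative values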
Target sequence (P25098 whole entry, looked up): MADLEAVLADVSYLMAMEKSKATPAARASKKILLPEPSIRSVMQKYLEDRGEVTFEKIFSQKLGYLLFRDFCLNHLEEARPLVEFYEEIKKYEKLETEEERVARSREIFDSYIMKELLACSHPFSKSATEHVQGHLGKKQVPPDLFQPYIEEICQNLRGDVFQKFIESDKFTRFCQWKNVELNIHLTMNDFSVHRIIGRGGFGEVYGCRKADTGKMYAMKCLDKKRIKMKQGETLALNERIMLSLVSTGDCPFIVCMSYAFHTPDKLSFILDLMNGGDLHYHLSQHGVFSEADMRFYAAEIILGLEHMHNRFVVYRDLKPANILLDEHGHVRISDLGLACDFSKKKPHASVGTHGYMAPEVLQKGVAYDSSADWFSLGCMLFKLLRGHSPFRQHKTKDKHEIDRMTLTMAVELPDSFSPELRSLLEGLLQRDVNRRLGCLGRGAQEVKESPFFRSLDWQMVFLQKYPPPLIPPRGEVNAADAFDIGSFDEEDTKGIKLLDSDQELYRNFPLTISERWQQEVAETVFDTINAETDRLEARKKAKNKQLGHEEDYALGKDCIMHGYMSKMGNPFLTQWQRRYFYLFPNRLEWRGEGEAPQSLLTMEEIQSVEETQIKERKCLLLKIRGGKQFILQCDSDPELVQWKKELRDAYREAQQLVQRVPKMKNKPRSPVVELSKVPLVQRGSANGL
SENP1 FRET inh: human SENP1 catalytic domain inhibitors, primary screen, biochemical, FRET, uHTS; AID 624204, 2012; Sentrin-specific protease 1 (Homo sapiens), Q9P0U3; inhibition, % at 10 µM; recombinant SENP1 catalytic domain, CyPet-SUMO1-YPet FRET cleavage; hit rate 0.21% among 360,000;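 active = inhibition at least 30% at 10 µM, raw YFP signal under a set limit, fluorescence ratio 0.5 to 1.5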;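 also: 0% = enzyme with DMSO and 100% = no enzyme wells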
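Material: hSENP1 catalytic domain, recombinant; medium: Tris pH 8 with BME, BSA, NP40 and catalase; compound: single concentration of 10 µM compound, 0.5% DMSO final; technique: FRET read of cyan and yellow fluorescence; timing: 50 min enzyme reaction, room temperature, light-protected; reagent: SFCypet-SUMO1-SFYpet substrate at 25 nM; control set: no-enzyme low, enzyme-DMSO high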
B2AR ag: beta2AR agonists driving receptor internalization, primary screen, cell-based, FAP fluorogen, flow cytometry | Am2.2-beta2AR cells | response, % (no concentration beside the values) | hit rate 0.43% among 340,000 | AID 504454, 2011;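 active = response above a set limit, near 3 SD of response in nonfluorescent compounds, cut at about 42% in these data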
ABHD5-PLIN5 inh: ABHD5-PLIN5 interaction inhibitors, primary screen, cell lysate, split luciferase complementation, luminescence; Split G. princeps luciferase complementation, 4 h; inhibition, % at 4 µM; hit rate 0.78% among 360,000;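 active = inhibition above the mean inhibition across every tested compound plus 3 SD, cut at about 22% in these data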;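 also: 0% = DMSO only wells and the 100% control is not disclosed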
Beta2AR ag CP1: beta2AR agonists via receptor internalization, confirmation, cell-based, FAP fluorogen, flow cytometry, single point, cherry pick 1 | shares compounds with B2AR ag | hit rate 25% among 1,100 | Am2.2-beta2AR cells, FAP surface receptor; active compounds read low | percent response (surface receptor), % at 10 µM;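 active = surface receptor percent response at or below 58%, roughly 3 SD from nonfluorescent compounds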
FAP fluor counter: counter-screen for beta-2AR agonists: fluorescence in Am2.2 cells; shares compounds with B2AR ag; FAP fluorogen flow cytometry, fluorescence counterscreen; active compounds read low; calls only at 10 µM; 1,100 tested, under 10 active; AID 588765;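 active = percent response below a set limit in fluorescence channel 1 and below 50% in channel 8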
* marks the source's active call; other numbers are inactive results; ! = not confirmed by another sample.

For Cc1ccc(S(=O)(=O)Nc2ccncc2)c(C)c1N(C)S(=O)(=O)c1ccc(F)cc1 the results were NadD inh 0, GRK2 inh 0, SENP1 FRET inh -1, B2AR ag 84*, ABHD5-PLIN5 inh -6, Beta2AR ag CP1 106 and FAP fluor counter inactive.
O=C1Nc2ccccc2/C1=C/c1ccc([N+](=O)[O-])cc1 was read as NadD inh -1, GRK2 inh 3, SENP1 FRET inh 1, B2AR ag 18 and ABHD5-PLIN5 inh 19.
C=CCN1C(=O)c2oc3ccccc3c(=O)c2C1c1ccc(O)c(OC)c1 (centres undefined) was read as NadD inh -2, GRK2 inh 3, SENP1 FRET inh -2, B2AR ag -14, ABHD5-PLIN5 inh 5, Beta2AR ag CP1 123 and FAP fluor counter inactive.
For COc1cc(C(=O)NCCCC2CCCC2)ccc1OC1CCN(C(C)=O)CC1 the results were NadD inh 3, SENP1 FRET inh 1, B2AR ag -8 and ABHD5-PLIN5 inh -7.
For NS(=O)(=O)c1ccc(NC(=O)c2cccc(N3C(=O)c4ccccc4C3=O)c2)cc1 the results were NadD inh -4, GRK2 inh 5, SENP1 FRET inh 0, B2AR ag 85*, ABHD5-PLIN5 inh 1, Beta2AR ag CP1 42* and FAP fluor counter inactive.
For CC(C)Cc1nc2oc3c(NCC(C)O)ncnc3c2c2c1CCCC2 (centres undefined) the results were NadD inh -12, GRK2 inh 0, SENP1 FRET inh -1, B2AR ag -3, ABHD5-PLIN5 inh 2, Beta2AR ag CP1 110 and FAP fluor counter inactive.
For O=C(Nc1nc(-c2ccco2)cs1)c1ccccc1 the results were NadD inh 10, GRK2 inh 0, SENP1 FRET inh -14, B2AR ag 43*, ABHD5-PLIN5 inh 19, Beta2AR ag CP1 119 and FAP fluor counter inactive.
O=C(COc1ccccc1F)OCC(=O)c1ccc([N+](=O)[O-])cc1 was read as NadD inh 10, GRK2 inh 0, SENP1 FRET inh 1, B2AR ag 21 and ABHD5-PLIN5 inh -26.
`CCn1cc(C(=O)O)c(=O)c2cc(F)c(N3CCN(S(=O)(=O)c4ccc5c(c4)OCCO5)CC3)cc21` gave NadD inh 9, GRK2 inh 2, SENP1 FRET inh 2, B2AR ag -10 and ABHD5-PLIN5 inh -2.
`CC1CCN(S(=O)(=O)c2ccc(C(=O)Nc3nnc(-c4ccco4)o3)cc2)CC1` gave NadD inh 16, GRK2 inh 0, SENP1 FRET inh 1, B2AR ag 51*, ABHD5-PLIN5 inh 9, Beta2AR ag CP1 97 and FAP fluor counter inactive.
For COc1ccc(NC(=O)c2cccc(N3C(=O)c4cccc([N+](=O)[O-])c4C3=O)c2)cc1 the results were NadD inh 3, GRK2 inh 3, SENP1 FRET inh 0, B2AR ag -4, ABHD5-PLIN5 inh 1, Beta2AR ag CP1 91 and FAP fluor counter inactive.
For CC(C)c1ccc2c(c1)CC[C@H]1[C@](C)(CN)CCC[C@]21C the results were NadD inh 5, SENP1 FRET inh 0, B2AR ag 50*!, ABHD5-PLIN5 inh 1, Beta2AR ag CP1 79 and FAP fluor counter inactive.
`CC(C)(C)C(=O)CC1(O)C(=O)N(Cc2ccc(Cl)cc2)c2ccccc21` (centres undefined) gave NadD inh 1, GRK2 inh 4, SENP1 FRET inh 4, B2AR ag 54*, ABHD5-PLIN5 inh 14, Beta2AR ag CP1 110 and FAP fluor counter inactive.
